ChEMBL document CHEMBL1146049, “Novel dual inhibitors of calpain and lipid peroxidation with enhanced cellular activity” (Bioorg Med Chem Lett, 2006)
Calls of active or inactive are those of the source. The rule behind the calls is not given here.

Experiments:
[1] = target: Calpain 1 (Homo sapiens, UniProt P07384); experiment: (§1) Inhibition of isolated human calpain1; type: protein-complex assay
Summary of the method: (§2)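 Isolated human calpain 1 enzyme assay with Suc-Leu-Tyr-AMC as substrate; IC50 determined.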

[2] = Inhibition of maitotoxin induced intracellular calpain in glioma C6 cells; type: functional, cell-based; conditions: Rattus norvegicus
Summary of the method: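 Rat glioma C6 cells were exposed to compound for 4 h, the last 3 h with maitotoxin to activate calpain. Intracellular calpain activity was read as cleavage of the fluorogenic substrate Suc-Leu-Tyr-AMC. IC50 values are means of three experiments.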

[3] = Ratio of pIC50 (rat calpain/human calpain 1)
Summary of the method: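 pRatio = −log(intracellular calpain IC50 / human calpain 1 IC50). The intracellular IC50 comes from glioma C6 cells, which were exposed to compound for 4 h in total, including 3 h with maitotoxin to induce calpain activation, with Suc-Leu-Tyr-AMC as substrate. The enzymatic IC50 comes from isolated human calpain 1 with the same substrate.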

[4] = target: Cathepsin B (Homo sapiens) (UniProt P07858); experiment: Inhibition of cathepsinB
[5] = target: T1, Caspase-3 (Homo sapiens) (UniProt P42574); experiment: Inhibition of caspase3
T1 sequence (whole entry): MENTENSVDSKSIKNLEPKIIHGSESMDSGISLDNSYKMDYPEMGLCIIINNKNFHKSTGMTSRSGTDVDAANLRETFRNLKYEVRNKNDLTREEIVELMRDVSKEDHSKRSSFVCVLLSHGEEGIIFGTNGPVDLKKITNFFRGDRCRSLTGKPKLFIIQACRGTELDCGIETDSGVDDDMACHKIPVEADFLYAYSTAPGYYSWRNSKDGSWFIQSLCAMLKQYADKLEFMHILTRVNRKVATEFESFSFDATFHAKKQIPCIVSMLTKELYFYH

[6] = target: Chymotrypsinogen A (Bos taurus) (UniProt P00766); experiment: Inhibition of alpha chymotrypsin
[7] = test system: Radical scavenging activity; experiment: Inhibition of ferrous induced lipid peroxidation in rat brain microsomes; type: functional
[8] = target: T2, Calpain 1 (Homo sapiens, UniProt P04632+P07384); experiment: as §1; type: protein-complex assay; summary of the method: as §2
T2 sequence (P04632 whole entry): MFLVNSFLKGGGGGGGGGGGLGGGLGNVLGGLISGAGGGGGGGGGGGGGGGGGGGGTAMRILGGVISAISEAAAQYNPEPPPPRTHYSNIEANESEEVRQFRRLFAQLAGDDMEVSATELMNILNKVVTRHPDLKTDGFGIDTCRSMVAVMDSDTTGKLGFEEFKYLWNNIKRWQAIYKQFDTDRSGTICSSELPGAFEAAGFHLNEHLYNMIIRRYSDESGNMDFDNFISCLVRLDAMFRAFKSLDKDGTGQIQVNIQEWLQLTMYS
T2 sequence (P07384 whole entry): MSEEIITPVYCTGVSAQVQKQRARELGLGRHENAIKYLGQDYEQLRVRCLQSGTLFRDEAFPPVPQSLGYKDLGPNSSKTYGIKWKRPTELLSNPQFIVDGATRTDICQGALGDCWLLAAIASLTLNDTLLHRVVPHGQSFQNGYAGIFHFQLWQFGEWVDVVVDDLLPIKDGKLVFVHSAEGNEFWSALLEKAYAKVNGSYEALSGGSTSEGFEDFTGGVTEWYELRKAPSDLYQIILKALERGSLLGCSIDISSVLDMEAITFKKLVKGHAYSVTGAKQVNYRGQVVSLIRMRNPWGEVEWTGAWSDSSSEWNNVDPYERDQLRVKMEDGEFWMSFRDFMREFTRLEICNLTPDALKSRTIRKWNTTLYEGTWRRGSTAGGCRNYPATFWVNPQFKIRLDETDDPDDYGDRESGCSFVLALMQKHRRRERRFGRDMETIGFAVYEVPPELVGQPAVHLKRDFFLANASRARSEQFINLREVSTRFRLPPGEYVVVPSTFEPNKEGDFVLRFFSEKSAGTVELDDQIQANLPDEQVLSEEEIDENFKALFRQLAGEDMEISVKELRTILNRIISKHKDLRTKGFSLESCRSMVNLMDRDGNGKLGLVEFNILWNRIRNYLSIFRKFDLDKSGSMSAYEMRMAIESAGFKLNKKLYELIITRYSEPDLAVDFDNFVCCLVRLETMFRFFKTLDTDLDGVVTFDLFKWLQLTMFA

Row | Structure (SMILES) | IC50 [1] [nM] | IC50 [2] [nM] | Negative log of IC50 ratio (cellular/enzyme) [3] | Activity [4] | Activity [5] | Activity [6] | IC50 [7] [nM] | IC50 [8] [nM]
1 | CC(C)C[C@H](NC(=O)[C@@H](NC(=O)COc1ccc2c(c1)Nc1ccccc1S2)c1ccccc1)C(=O)N[C@H]1CCOC1O (some centres not stated) | 222 | 5000 | 1.65 | Active | inactive | inactive | – | –
2 | CC(C)C[C@H](NC(=O)C(C)(C)NC(=O)COc1ccc2c(c1)Nc1ccccc1S2)C(=O)N[C@H]1CCOC1O (some centres not stated) | 138 | 30000 | 0.66 | Active | inactive | inactive | – | –
3 | CC(C)C[C@H](NC(=O)[C@@H](NC(=O)COc1ccc2c(c1)Nc1ccccc1S2)[C@H](C)O)C(=O)N[C@H]1CCOC1O (some centres not stated) | 38 | 2000 | 1.28 | Active | inactive | inactive | – | –
4 | CCC[C@H](NC(=O)COc1ccc2c(c1)Nc1ccccc1S2)C(=O)N[C@@H](CC(C)C)C(=O)N[C@H]1CCOC1O (some centres not stated) | 151 | 600 | 2.4 | Active | inactive | inactive | – | –
5 | CC(C)C[C@H](NC(=O)[C@@H](NC(=O)COc1ccc2c(c1)Nc1ccccc1S2)C(C)C)C(=O)N[C@H]1CCOC1O (some centres not stated) | 75.9 | 1000 | 1.88 | Active | inactive | inactive | – | –
6 | CC(C)C[C@H](NC(=O)[C@H](CO)NC(=O)COc1ccc2c(c1)Nc1ccccc1S2)C(=O)N[C@H]1CCOC1O (some centres not stated) | 48.7 | 3000 | 1.21 | Active | inactive | inactive | – | –
7 | CC(C)C[C@H](NC(=O)CCc1ccc2c(c1)Nc1ccccc1S2)C(=O)N[C@@H](CC(C)C)C(=O)N[C@H]1CCOC1O (some centres not stated) | 150 | 10000 | – | – | – | – | 3300 | –
8 | CC(C)C[C@H](NC(=O)c1ccc2c(c1)Nc1ccccc1S2)C(=O)N[C@@H](CC(C)C)C(=O)N[C@H]1CCOC1O (some centres not stated) | 85.5 | 1800 | – | – | – | – | 1100 | –
9 | CC(C)C[C@H](NC(=O)Cc1ccc2c(c1)Nc1ccccc1S2)C(=O)N[C@@H](CC(C)C)C(=O)N[C@H]1CCOC1O (some centres not stated) | 55.4 | 2500 | – | – | – | – | 966 | –
10 | CC(C)C[C@H](NC(=O)COc1ccc2c(c1)Nc1ccccc1S2)C(=O)N[C@@H](CC(C)C)C(=O)N[C@H]1CCOC1O (stereo in doubt; 6d-08) [listing 1 of 2 here] | – | – | 2.24 | Active | inactive | inactive | – | –
11 | CC(C)C[C@H](NC(=O)[C@@H](NC(=O)COc1ccc2c(c1)Nc1ccccc1S2)C(C)(C)C)C(=O)N[C@H]1CCOC1O (some centres not stated) | 354 | 4000 | 1.95 | Active | inactive | inactive | – | –
12 | CC(C)C[C@H](NC(=O)[C@H](C)NC(=O)COc1ccc2c(c1)Nc1ccccc1S2)C(=O)N[C@H]1CCOC1O (some centres not stated) | 25 | 15000 | 0.22 | Active | inactive | inactive | – | –
13 | CC(C)C[C@H](NC(=O)COc1ccc2c(c1)Nc1ccccc1S2)C(=O)N[C@@H](CC(C)C)C(=O)N[C@H]1CCOC1O (stereo in doubt; 6d) | – | – | – | – | – | – | 333 | 105
14 | CC(C)C[C@H](NC(=O)[C@H](NC(=O)COc1ccc2c(c1)Nc1ccccc1S2)C(C)C)C(=O)N[C@H]1CCOC1O (some centres not stated) | 553 | 16000 | 1.54 | Active | inactive | inactive | – | –
15 | CC[C@H](NC(=O)COc1ccc2c(c1)Nc1ccccc1S2)C(=O)N[C@@H](CC(C)C)C(=O)N[C@H]1CCOC1O (some centres not stated) | 88.6 | 800 | 2.05 | Active | inactive | inactive | – | –
16 | CC(=O)OC1OCC[C@@H]1NC(=O)[C@H](CC(C)C)NC(=O)[C@H](CC(C)C)NC(=O)c1ccc2c(c1)Nc1ccccc1S2 (some centres not stated) | 905 | 1700 | – | – | – | – | 2310 | –
17 | CC(C)C[C@H](NC(=O)CNC(=O)COc1ccc2c(c1)Nc1ccccc1S2)C(=O)N[C@H]1CCOC1O (some centres not stated) | 8 | 63000 | -0.9 | Active | inactive | inactive | – | –
18 | CC(C)C[C@H](NC(=O)COc1ccc2c(c1)Nc1ccccc1S2)C(=O)N[C@@H](CC(C)C)C(=O)N[C@H]1CCOC1O (stereo in doubt; 6d-08) [listing 2 of 2 here] | 105 | 600 | – | – | – | – | – | –
19 | Cc1cc(C(C)(C)C)c(O)c(C(C)(C)C)c1 [BUTYLATED HYDROXYTOLUENE] | – | – | – | – | – | – | 3250 | –
